Experiment [1] has as its target T1, Tyrosinase (Agaricus bisporus) (UniProt O42713).
T1 sequence (whole entry): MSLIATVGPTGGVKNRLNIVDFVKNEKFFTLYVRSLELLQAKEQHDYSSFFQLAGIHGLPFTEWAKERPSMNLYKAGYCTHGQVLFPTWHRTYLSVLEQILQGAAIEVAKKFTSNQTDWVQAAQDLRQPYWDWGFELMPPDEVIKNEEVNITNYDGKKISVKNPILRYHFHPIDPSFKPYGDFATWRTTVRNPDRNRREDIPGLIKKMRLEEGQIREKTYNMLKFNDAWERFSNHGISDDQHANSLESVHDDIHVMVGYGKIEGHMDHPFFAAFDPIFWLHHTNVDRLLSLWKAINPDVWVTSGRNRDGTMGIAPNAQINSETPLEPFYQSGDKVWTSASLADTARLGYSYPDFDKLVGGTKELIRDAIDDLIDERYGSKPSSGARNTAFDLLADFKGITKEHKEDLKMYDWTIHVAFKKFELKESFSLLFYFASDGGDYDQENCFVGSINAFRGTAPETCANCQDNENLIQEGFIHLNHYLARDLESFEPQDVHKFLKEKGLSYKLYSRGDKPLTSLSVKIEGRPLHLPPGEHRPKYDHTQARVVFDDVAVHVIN
As to the kind of experiment: Inhibition of mushroom tyrosinase assessed as oxidation of L-DOPA preincubated for 5 mins before L-DOPA addition. The method in brief: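 Enzyme (138 units) and sample pre-incubated in 0.1 M phosphate buffer pH 6.8 for 5 min at 25°. Then 0.4 ml of 6.3 mM L-DOPA stock added and the reaction followed at 475 nm for 4 min. Controls: no inhibitor with or without pre-incubation, and inhibitor without pre-incubation.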

The target in experiment [2] is T1, Tyrosinase (Agaricus bisporus). The experiment can be described thus: Inhibition of mushroom tyrosinase assessed as oxidation of L-DOPA at 0.8 mM.
Experiment [3] shares this target. The experiment can be described thus: Inhibition of mushroom tyrosinase assessed as oxidation of L-DOPA.
Experiment [4] has the same target. As to the kind of experiment: Inhibition of mushroom tyrosinase assessed as oxidation of L-DOPA by Lineweaver-Burke plot analysis. The method in brief: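 Mushroom tyrosinase (138 units) added to L-DOPA (1 ml of 2.5 mM stock) plus sample (DMSO solution diluted 30-fold) in 0.1 M phosphate buffer pH 6.8, after 10 min at 25°. Initial linear rate of dopachrome formation read at 475 nm; double-reciprocal plot of 1/V (1/ΔA475 per min).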

Active and inactive are the calls of the source. The calls are words filed in the database; no cut-off is given here.

Regarding `C=CC/C=C\C/C=C\CCCCCCCc1cccc(O)c1C(=O)O` (stereo in doubt; 5), the outcome in experiment [1] was Active. For the same molecule, the inhibition in experiment [2] was found to be 45%. Besides, in experiment [3], the Activity result was “Dose-dependent effect” and the ID50 turned out to be 1.1 mM. The outcome in experiment [4] was Active.
For the molecule `Oc1cccc(O)c1`, the inhibition in experiment [2] came to 34%. In addition, the ID50 in experiment [3] was determined as 1.2 mM.
In the case of `OC[C@H]1O[C@@H](Oc2ccc(O)cc2)[C@H](O)[C@@H](O)[C@@H]1O`, the ID50 in experiment [3] was found to be 6.2 mM.
Regarding `C=CC/C=C\C/C=C\CCCCCCCc1cc(O)c(C)c(O)c1`, the inhibition in experiment [2] amounted to 16%.
For `CCCCCCCCCCCCCCCc1cccc(O)c1`, the result in experiment [2] was inactive.
On to `CCCCCC/C=C\CCCCCCCc1cccc(O)c1C(=O)O`, for which the inhibition in experiment [2] was 15%. Further, in experiment [3], the Activity result was “Dose-dependent effect” and the ID50 was 7.5 mM.
In the case of `CCCCCC/C=C\CCCCCCCc1cc(O)c(C)c(O)c1`, the inhibition in experiment [2] came to 24%.
As for `CCC/C=C\C/C=C\CCCCCCCc1cc(O)c(C)c(O)c1`, in experiment [2], the inhibition was determined as 20%.
Take `C=CC/C=C\C/C=C\CCCCCCCc1cc(O)cc(O)c1`: the result in experiment [1] and in experiment [4] was Active. Also, the inhibition in experiment [2] was found to be 88%. Also, the Activity result in experiment [3] is “Dose-dependent effect”. Further, the ID50 in experiment [3] turned out to be 0.04 mM.
As for `CCC/C=C\C/C=C\CCCCCCCc1cccc(O)c1C(=O)O`, the inhibition in experiment [2] stood at 15%. In experiment [3], the Activity entry is “Dose-dependent effect” and the ID50 is 6 mM.
Taken in the same sequence, the figures for `C=CC/C=C\C/C=C\CCCCCCCc1cccc(O)c1C(=O)O` (stereo in doubt; 8) were 15%, “Dose-dependent effect” and 4.2 mM.
As to `CCCCCCCCCCCCCCCc1cc(O)cc(O)c1`, the inhibition in experiment [2] amounted to 21%. Moreover, in experiment [3], the Activity entry is “Dose-dependent effect”.
Take `O=C(O)c1ccccc1O`: in experiment [2], the inhibition amounted to 23%. Further, the ID50 in experiment [3] is 3.9 mM.

As a reminder, the inhibition is the relative decrease from the control value, in per cent.

For the origin of these results see ChEMBL document CHEMBL1149064, “Tyrosinase inhibitors from Anacardium occidentale fruits” (J Nat Prod, 1994).
